Active and inactive are the calls of the source. No cut-off for these calls is given here.
Legend:
[1] = tested on: M21; test: Cell cycle arrest in human M21 cells assessed as accumulation at G0/G1 phase at 2 times IC50 after 24 hrs by DAPI staining based flow cytometry relative to control
[2] = tested on: HT-29; test: Antiproliferative activity against human HT-29 cells after 48 hrs by SRB assay; type: functional, cell-based; details: HT-29, 48 h
Method in brief: (§1)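 Cells grown in DMEM with 5% FBS at 37 C; seeded per well at 2.5 x 10^3 (HT-1080), 4.0 x 10^3 (HT-29), 3.0 x 10^3 (M21) or 2.5 x 10^3 (MCF7). Drugs from 40 mM DMSO stock, serial dilutions, final 100 µM to 78 nM, DMSO <0.5%.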

[3] = tested on: M21; test: Cell cycle arrest in human M21 cells assessed as accumulation at S phase at 2 times IC50 after 24 hrs by DAPI staining based flow cytometry relative to control
[4] = tested on: M21; test: Cell cycle arrest in human M21 cells assessed as accumulation at sub-G1 phase at 2 times IC50 after 24 hrs by DAPI staining based flow cytometry relative to control
[5] = tested on: M21; test: Cell cycle arrest in human M21 cells assessed as accumulation at G2/M phase at 2 times IC50 after 24 hrs by DAPI staining based flow cytometry relative to control
[6] = tested on: M21; test: Antiproliferative activity against human M21 cells after 48 hrs by SRB assay; type: functional, cell-based; details: M21, 48 h
Method in brief: as §1

[7] = tested on: MCF7; test: Antiproliferative activity against human MCF7 cells after 48 hrs by SRB assay; type: functional, cell-based; details: MCF7, 48 h
Method in brief: as §1

[8] = tested on: HT-1080; test: Antiproliferative activity against human HT1080 cells after 48 hrs by SRB assay; type: functional, cell-based; details: HT-1080, 48 h
Method in brief: as §1

[9] = Alkylating activity at DNA (unknown origin) after 90 mins by colorimetric NBP assay; type: functional
Method in brief: (§2)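 NBP alkylation kinetics (Bardos colorimetric method): 400 nmol drug in 1 mL ethanol mixed with 1 mL NBP (10% v/v in 95% ethanol), 1 mL 50 mM acetate buffer pH 4.3 and 1 mL ethanol, kept on ice, then heated at 80 C in shaking water bath; stopped on ice 5 min after 0, 30, 60, 90 min. Rate constant from linear regression of absorbance curve; chlorambucil as positive control.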

[10] = Alkylating activity at DNA (unknown origin) after 90 mins by colorimetric NBP assay relative to chlorambucil; type: functional
Method in brief: as §2

[11] = tested on: M21; test: Cell cycle arrest in human M21 cells assessed as accumulation at sub-G1 phase at 2 times IC50 after 24 hrs by DAPI staining based flow cytometry relative to control; type: functional
Method in brief: (§3)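 Flow cytometry in M21 cells seeded in six-well plates, allowed 24 h, then exposed 24 h to drug (2- or 5-fold IC50); DMSO 0.5% control. Trypsinized, PBS-washed, fixed in ice-cold EtOH, stained with 2 mg/mL DAPI in PBS; sub-G1, G0/G1, S and G2/M fractions measured on LSR II cytometer.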

[12] = tested on: M21; test: Cell cycle arrest in human M21 cells assessed as accumulation at S phase at 2 times IC50 after 24 hrs by DAPI staining based flow cytometry relative to control; type: functional
Method in brief: as §3

[13] = tested on: M21; test: Cell cycle arrest in human M21 cells assessed as accumulation at G0/G1 phase at 2 times IC50 after 24 hrs by DAPI staining based flow cytometry relative to control; type: functional
Method in brief: as §3

[14] = tested on: M21; test: Cell cycle arrest in human M21 cells assessed as accumulation at G2/M phase at 2 times IC50 after 24 hrs by DAPI staining based flow cytometry relative to control; type: functional
Method in brief: as §3

[15] = tested on: M21; test: Induction of DNA damage in human M21 cells assessed as increase in gammaH2Ax level at 5 times IC50 after 24 hrs by immunofluorescence based epifluorescence microscopy

## O=C(NCC1CCCC1)Nc1ccc(S(=O)(=O)Oc2ccccc2I)cc1
[1]
  Activity: 56.2%
[2]
  IC50: 7.6 µM
[3]
  Activity: 18.9%
[4]
  Activity: 0.1%
[5]
  Activity: 24.8%
[6]
  IC50: 7.6 µM
[7]
  IC50: 6.6 µM
[8]
  IC50: 6.1 µM

## CC(C)c1ccccc1OS(=O)(=O)c1ccc(NC(=O)NCCCl)cc1
[9]
  K: 0.0034 ×10⁻³ /s
[10]
  fold change (FC): 1600

## CC(C)(C)C(=O)Nc1ccc(S(=O)(=O)Oc2ccccc2I)cc1
[2]
  IC50: 9.5 µM
[11]
  Activity: 0%
[12]
  Activity: 29.1%
[13]
  Activity: 55%
[6]
  IC50: 8.3 µM
[14]
  Activity: 15.9%
[7]
  IC50: 6.6 µM
[8]
  IC50: 2.6 µM

## O=C(NCCCl)Nc1ccc(S(=O)(=O)Oc2ccccc2I)cc1
[9]
  K: 0.071 ×10⁻³ /s
[1]
  Activity: 56.8%
[10]
  fold change (FC): 75
[3]
  Activity: 30.9%
[4]
  Activity: 0.1%
[5]
  Activity: 12.2%

## O=C(CCl)Nc1ccc(S(=O)(=O)Oc2ccccc2I)cc1
[2]
  IC50: 4.1 µM
[11]
  Activity: 0.3%
[12]
  Activity: 16.5%
[13]
  Activity: 71.1%
[6]
  IC50: 3.9 µM
[14]
  Activity: 12.1%
[7]
  IC50: 2.5 µM
[8]
  IC50: 0.6 µM

## CC(C)c1ccccc1OS(=O)(=O)c1ccc(NC(=O)CCCl)cc1
[9]
  K: 0.024 ×10⁻³ /s
[10]
  fold change (FC): 220
[2]
  IC50: 16 µM
[11]
  Activity: 0.1%
[12]
  Activity: 35.6%
[15]
  Activity: Active
[13]
  Activity: 33.7%
[6]
  IC50: 14 µM
[14]
  Activity: 30.6%
[7]
  IC50: 9 µM
[8]
  IC50: 6.5 µM

## CC(C)C(=O)Nc1ccc(S(=O)(=O)Oc2ccccc2C(C)C)cc1
[2]
  IC50: 14 µM
[11]
  Activity: 0.2%
[12]
  Activity: 27.3%
[13]
  Activity: 62%
[6]
  IC50: 11 µM
[14]
  Activity: 10.5%
[7]
  IC50: 8.6 µM
[8]
  IC50: 4.9 µM

## CCCCCC(=O)Nc1ccc(S(=O)(=O)Oc2ccccc2I)cc1
[2]
  IC50: 13 µM
[11]
  Activity: 0.2%
[12]
  Activity: 12.9%
[13]
  Activity: 42.6%
[6]
  IC50: 11 µM
[14]
  Activity: 44.3%
[7]
  IC50: 10 µM
[8]
  IC50: 9.6 µM

## CC(C)C(=O)Nc1ccc(S(=O)(=O)Oc2ccccc2I)cc1
[2]
  IC50: 13 µM
[11]
  Activity: 0.2%
[12]
  Activity: 23.6%
[13]
  Activity: 62%
[6]
  IC50: 13 µM
[14]
  Activity: 14.2%
[7]
  IC50: 8.1 µM
[8]
  IC50: 3.3 µM

## CCNC(=O)Nc1ccc(S(=O)(=O)Oc2ccccc2CC)cc1
[9]
  K: 0.032 ×10⁻³ /s
[10]
  fold change (FC): 170

## CC(C)c1ccccc1OS(=O)(=O)c1cccc(NC(=O)CCCl)c1
[2]
  IC50: 11 µM
[6]
  IC50: > 40 µM
[7]
  IC50: 12 µM
[8]
  IC50: 8.2 µM

## CC(C)c1ccccc1OS(=O)(=O)c1ccc(NC(=O)NCC2CCCC2)cc1
[1]
  Activity: 63.9%
[2]
  IC50: 6.8 µM
[3]
  Activity: 14.3%
[4]
  Activity: 0.1%
[5]
  Activity: 21.7%
[6]
  IC50: 6.6 µM
[7]
  IC50: 7.1 µM
[8]
  IC50: 6 µM

## CCCCCNC(=O)Nc1ccc(S(=O)(=O)Oc2ccccc2I)cc1
[1]
  Activity: 62.2%
[2]
  IC50: 6.6 µM
[3]
  Activity: 14.7%
[4]
  Activity: 0.1%
[5]
  Activity: 23%
[6]
  IC50: 5.9 µM
[7]
  IC50: 5.4 µM
[8]
  IC50: 6.9 µM

## CC(C)c1ccccc1OS(=O)(=O)c1cccc(NC(=O)C(C)(C)C)c1
[2]
  IC50: 19 µM
[11]
  Activity: 0.7%
[12]
  Activity: 20%
[13]
  Activity: 61.1%
[6]
  IC50: 13 µM
[14]
  Activity: 18.2%
[7]
  IC50: 14 µM
[8]
  IC50: 11 µM

## CC(C)C(=O)Nc1cccc(S(=O)(=O)Oc2ccccc2C(C)C)c1
[2]
  IC50: 16 µM
[11]
  Activity: 0.1%
[12]
  Activity: 12.9%
[13]
  Activity: 54.5%
[6]
  IC50: 17 µM
[14]
  Activity: 32.5%
[7]
  IC50: 13 µM
[8]
  IC50: 16 µM

## CCCC(=O)Nc1cccc(S(=O)(=O)Oc2ccccc2C(C)C)c1
[2]
  IC50: 13 µM
[11]
  Activity: 3%
[12]
  Activity: 14.4%
[13]
  Activity: 64.2%
[6]
  IC50: 20 µM
[14]
  Activity: 18.4%
[7]
  IC50: 9.4 µM
[8]
  IC50: 15 µM

## CC(=O)Nc1ccc(S(=O)(=O)Oc2ccccc2C(C)C)cc1
[9]
  K: 0.36 ×10⁻³ /s
[10]
  fold change (FC): 14
[2]
  IC50: 23 µM
[6]
  IC50: 21 µM
[7]
  IC50: 16 µM
[8]
  IC50: 12 µM

## CC(=O)Nc1cccc(S(=O)(=O)Oc2ccccc2C(C)C)c1
[2]
  IC50: 27 µM
[6]
  IC50: 31 µM
[7]
  IC50: 21 µM
[8]
  IC50: 21 µM

## CC(C)c1ccccc1OS(=O)(=O)c1cccc(NC(=O)CCl)c1
[2]
  IC50: 4.5 µM
[11]
  Activity: 0%
[12]
  Activity: 17.1%
[13]
  Activity: 64.1%
[6]
  IC50: 3.9 µM
[14]
  Activity: 18.8%
[7]
  IC50: 2.2 µM
[8]
  IC50: 0.78 µM

## CC(=O)Nc1ccc(S(=O)(=O)Oc2ccccc2I)cc1
[2]
  IC50: 23 µM
[6]
  IC50: 27 µM
[7]
  IC50: 27 µM
[8]
  IC50: 17 µM

## CC(C)c1ccccc1OS(=O)(=O)c1ccc(NC(=O)CCl)cc1
[2]
  IC50: 5.6 µM
[11]
  Activity: 0.1%
[12]
  Activity: 18%
[13]
  Activity: 60.9%
[6]
  IC50: 3.9 µM
[14]
  Activity: 21%
[7]
  IC50: 2.9 µM
[8]
  IC50: 1 µM

## CCC(=O)Nc1cccc(S(=O)(=O)Oc2ccccc2C(C)C)c1
[2]
  IC50: 22 µM
[6]
  IC50: 25 µM
[7]
  IC50: 14 µM
[8]
  IC50: 12 µM

## O=C(O)CCCc1ccc(N(CCCl)CCCl)cc1
[9]
  K: 5.3 ×10⁻³ /s

## CC(C)c1ccccc1OS(=O)(=O)c1ccc(NC(=O)CCCCl)cc1
[2]
  IC50: 6.2 µM
[11]
  Activity: 0.2%
[12]
  Activity: 19.3%
[13]
  Activity: 55.3%
[6]
  IC50: 5.1 µM
[14]
  Activity: 25.2%
[7]
  IC50: 5.2 µM
[8]
  IC50: 3.8 µM

## CC(C)c1ccccc1OS(=O)(=O)c1ccc(NC(=O)NC2CCCC2)cc1
[1]
  Activity: 60.2%
[2]
  IC50: 7.4 µM
[3]
  Activity: 12.5%
[4]
  Activity: 0.1%
[5]
  Activity: 27.2%
[6]
  IC50: 6.1 µM
[7]
  IC50: 6.2 µM
[8]
  IC50: 3.9 µM

## CCCCCC(=O)Nc1ccc(S(=O)(=O)Oc2ccccc2C(C)C)cc1
[2]
  IC50: 6.4 µM
[11]
  Activity: 3.7%
[12]
  Activity: 28.3%
[13]
  Activity: 41.4%
[6]
  IC50: 6.7 µM
[14]
  Activity: 26.6%
[7]
  IC50: 5.3 µM
[8]
  IC50: 6.3 µM

## O=C(Nc1ccc(S(=O)(=O)Oc2ccccc2I)cc1)NC1CC1
[1]
  Activity: 61.5%
[2]
  IC50: 14 µM
[3]
  Activity: 26.9%
[4]
  Activity: 0.1%
[5]
  Activity: 11.5%
[6]
  IC50: 11 µM
[7]
  IC50: 7.4 µM
[8]
  IC50: 1.3 µM

## CCCCCNC(=O)Nc1ccc(S(=O)(=O)Oc2ccccc2C(C)C)cc1
[1]
  Activity: 60.6%
[2]
  IC50: 4.9 µM
[3]
  Activity: 12.2%
[4]
  Activity: 0.3%
[5]
  Activity: 26.9%
[6]
  IC50: 4.6 µM
[7]
  IC50: 4 µM
[8]
  IC50: 4.7 µM

## CCCNC(=O)Nc1ccc(S(=O)(=O)Oc2ccccc2C(C)C)cc1
[9]
  K: 0.027 ×10⁻³ /s
[1]
  Activity: 64.6%
[10]
  fold change (FC): 200
[2]
  IC50: 6.3 µM
[3]
  Activity: 25.1%
[4]
  Activity: 0.3%
[5]
  Activity: 10%
[6]
  IC50: 5.1 µM
[7]
  IC50: 2.7 µM
[8]
  IC50: 0.68 µM

## O=C(CCCCl)Nc1ccc(S(=O)(=O)Oc2ccccc2I)cc1
[2]
  IC50: 9.1 µM
[11]
  Activity: 0.2%
[12]
  Activity: 17.1%
[13]
  Activity: 42%
[6]
  IC50: 7.2 µM
[14]
  Activity: 40.7%
[7]
  IC50: 6.3 µM
[8]
  IC50: 12 µM

## CCCCCC(=O)Nc1cccc(S(=O)(=O)Oc2ccccc2C(C)C)c1
[2]
  IC50: 19 µM
[11]
  Activity: 1.5%
[12]
  Activity: 16%
[13]
  Activity: 69%
[6]
  IC50: 11 µM
[14]
  Activity: 13.5%
[7]
  IC50: 12 µM
[8]
  IC50: 11 µM

Source: ChEMBL document CHEMBL4270536, “Preparation, characterisation and biological evaluation of new N-phenyl amidobenzenesulfonates and N-phenyl ureidobenzenesulfonates inducing DNA double-strand breaks. Part 3. Modulation of ring A” (Eur J Med Chem, 2018)
